Experiments:
[1] = n-Octanol/phosphate buffer partition coefficient, logP of the compound at pH 7.4 incubated for 85 mins by shake-flask method; assay type: physicochemical
How it was run: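 Octanol–water partition by shake-flask: n-octanol with 0.15 M phosphate buffer pH 7.4 at 10:1 volumes. Buffer-phase absorbance read before mixing, then shaken 50 min and centrifuged at 2500 rpm for 35 min. Buffer absorbance read again; P = (Ai−Af)/Af × Vw/Vo.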

T47D = assay: Antiproliferative activity against human T47D cells assessed as cell growth inhibition at 10 uM incubated for 48 hrs by sulforhodamine B assay relative to control; assay type: functional
How it was run: (§1)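 NCI-60 single-dose screen at 10^-5 M. Cells grown in RPMI 1640 with 5% FBS and 2 mM L-glutamine, plated at 5,000–40,000 cells/well, and preincubated 24 h. Drug (DMSO stock) added and incubated 48 h at 37 °C, 5% CO2. Adherent cells fixed with cold TCA, stained with 0.4% SRB in 1% acetic acid, dye solubilized in 10 mM trizma base, A515 read. Percent growth taken against time-zero and untreated control.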

MDA-MB-231 = assay: Antiproliferative activity against human MDA-MB-231 cells assessed as cell growth inhibition at 10 uM incubated for 48 hrs by sulforhodamine B assay relative to control; assay type: functional; how it was run: as §1
MCF7 = assay: Antiproliferative activity against human MCF7 cells assessed as cell growth inhibition at 10 uM incubated for 48 hrs by sulforhodamine B assay relative to control; assay type: functional; how it was run: as §1
PC-3 = assay: Antiproliferative activity against human PC-3 cells assessed as cell growth inhibition at 10 uM incubated for 48 hrs by sulforhodamine B assay relative to control; assay type: functional; how it was run: as §1
UO-31 = assay: Antiproliferative activity against human UO-31 cells assessed as cell growth inhibition at 10 uM incubated for 48 hrs by sulforhodamine B assay relative to control; assay type: functional; how it was run: as §1
SN12C = assay: Antiproliferative activity against human SN12C cells assessed as cell growth inhibition at 10 uM incubated for 48 hrs by sulforhodamine B assay relative to control; assay type: functional; how it was run: as §1
ACHN = assay: Antiproliferative activity against human ACHN cells assessed as cell growth inhibition at 10 uM incubated for 48 hrs by sulforhodamine B assay relative to control; assay type: functional
How it was run: (§2)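 Single-dose NCI-60 prescreen at 10^-5 M. Cells in RPMI 1640 with 5% FBS and 2 mM L-glutamine, seeded 5,000–40,000 cells/well with 24 h preincubation, then drug exposure for 48 h at 37 °C under 5% CO2. Growth read by SRB staining of TCA-fixed cells at 515 nm against time-zero and untreated controls. Negative growth values denote cell kill.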

OVCAR-8 = assay: Antiproliferative activity against human OVCAR-8 cells assessed as cell growth inhibition at 10 uM incubated for 48 hrs by sulforhodamine B assay relative to control; assay type: functional; how it was run: as §1
UACC-62 = assay: Antiproliferative activity against human UACC-62 cells assessed as cell growth inhibition at 10 uM incubated for 48 hrs by sulforhodamine B assay relative to control; assay type: functional; how it was run: as §1
SK-MEL-5 = assay: Antiproliferative activity against human SK-MEL-5 cells assessed as cell growth inhibition at 10 uM incubated for 48 hrs by sulforhodamine B assay relative to control; assay type: functional; how it was run: as §1
LOX IMVI = assay: Antiproliferative activity against human LOX IMVI cells assessed as cell growth inhibition at 10 uM incubated for 48 hrs by sulforhodamine B assay relative to control; assay type: functional; how it was run: as §1
U-251 = assay: Antiproliferative activity against human U-251 cells assessed as cell growth inhibition at 10 uM incubated for 48 hrs by sulforhodamine B assay relative to control; assay type: functional; how it was run: as §1
SNB-75 = assay: Antiproliferative activity against human SNB-75 cells assessed as cell growth inhibition at 10 uM incubated for 48 hrs by sulforhodamine B assay relative to control; assay type: functional; how it was run: as §1
SNB-19 = assay: Antiproliferative activity against human SNB-19 cells assessed as cell growth inhibition at 10 uM incubated for 48 hrs by sulforhodamine B assay relative to control; assay type: functional; how it was run: as §1
SF-268 = assay: Antiproliferative activity against human SF-268 cells assessed as cell growth inhibition at 10 uM incubated for 48 hrs by sulforhodamine B assay relative to control; assay type: functional; how it was run: as §1
KM12 = assay: Antiproliferative activity against human KM12 cells assessed as cell growth inhibition at 10 uM incubated for 48 hrs by sulforhodamine B assay relative to control; assay type: functional; how it was run: as §1
HT-29 = assay: Antiproliferative activity against human HT-29 cells assessed as cell growth inhibition at 10 uM incubated for 48 hrs by sulforhodamine B assay relative to control; assay type: functional; how it was run: as §1
HCT-15 = assay: Antiproliferative activity against human HCT-15 cells assessed as cell growth inhibition at 10 uM incubated for 48 hrs by sulforhodamine B assay relative to control; assay type: functional
How it was run: (§3)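 NCI-60 one-dose prescreen at 10^-5 M. Cells grown in RPMI 1640 with 5% FBS and 2 mM glutamine, preincubated 24 h, then exposed 48 h at 37 °C. Adherent lines TCA-fixed, SRB-stained, A515 read. Growth percent relative to time-zero and control; negative values mean cell kill.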

HCT-116 = assay: Antiproliferative activity against human HCT-116 cells assessed as cell growth inhibition at 10 uM incubated for 48 hrs by sulforhodamine B assay relative to control; assay type: functional; how it was run: as §3
NCI-H522 = assay: Antiproliferative activity against human NCI-H522 cells assessed as cell growth inhibition at 10 uM incubated for 48 hrs by sulforhodamine B assay relative to control; assay type: functional; how it was run: as §1
NCI-H460 = assay: Antiproliferative activity against human NCI-H460 cells assessed as cell growth inhibition at 10 uM incubated for 48 hrs by sulforhodamine B assay relative to control; assay type: functional; how it was run: as §1
NCI-H322M = assay: Antiproliferative activity against human NCI-H322M cells assessed as cell growth inhibition at 10 uM incubated for 48 hrs by sulforhodamine B assay relative to control; assay type: functional; how it was run: as §1
NCI-H226 = assay: Antiproliferative activity against human NCI-H226 cells assessed as cell growth inhibition at 10 uM incubated for 48 hrs by sulforhodamine B assay relative to control; assay type: functional; how it was run: as §1
HOP-92 = assay: Antiproliferative activity against human HOP-92 cells assessed as cell growth inhibition at 10 uM incubated for 48 hrs by sulforhodamine B assay relative to control; assay type: functional; how it was run: as §3
EKVX = assay: Antiproliferative activity against human EKVX cells assessed as cell growth inhibition at 10 uM incubated for 48 hrs by sulforhodamine B assay relative to control; assay type: functional; how it was run: as §3
A549 = assay: Antiproliferative activity against human A549 cells assessed as cell growth inhibition at 10 uM incubated for 48 hrs by sulforhodamine B assay relative to control; assay type: functional; how it was run: as §2
SR = assay: Antiproliferative activity against human SR cells assessed as cell growth inhibition at 10 uM incubated for 48 hrs by sulforhodamine B assay relative to control; assay type: functional; how it was run: as §1
RPMI-8226 = assay: Antiproliferative activity against human RPMI-8226 cells assessed as cell growth inhibition at 10 uM incubated for 48 hrs by sulforhodamine B assay relative to control; assay type: functional; how it was run: as §1
MOLT-4 = assay: Antiproliferative activity against human MOLT-4 cells assessed as cell growth inhibition at 10 uM incubated for 48 hrs by sulforhodamine B assay relative to control; assay type: functional; how it was run: as §1
K562 = assay: Antiproliferative activity against human K562 cells assessed as cell growth inhibition at 10 uM incubated for 48 hrs by sulforhodamine B assay relative to control; assay type: functional; how it was run: as §1
HL-60 = assay: Antiproliferative activity against human HL-60 cells assessed as cell growth inhibition at 10 uM incubated for 48 hrs by sulforhodamine B assay relative to control; assay type: functional; how it was run: as §3
CCRF-CEM = assay: Antiproliferative activity against human CCRF-CEM cells assessed as cell growth inhibition at 10 uM incubated for 48 hrs by sulforhodamine B assay relative to control; assay type: functional; how it was run: as §2
MDA-MB-468 = assay: Antiproliferative activity against human MDA-MB-468 cells assessed as cell growth inhibition at 10 uM incubated for 48 hrs by sulforhodamine B assay relative to control; assay type: functional; how it was run: as §1
BT-549 = assay: Antiproliferative activity against human BT-549 cells assessed as cell growth inhibition at 10 uM incubated for 48 hrs by sulforhodamine B assay relative to control; assay type: functional; how it was run: as §2
DU-145 = assay: Antiproliferative activity against human DU-145 cells assessed as cell growth inhibition at 10 uM incubated for 48 hrs by sulforhodamine B assay relative to control; assay type: functional; how it was run: as §3
A498 = assay: Antiproliferative activity against human A498 cells assessed as cell growth inhibition at 10 uM incubated for 48 hrs by sulforhodamine B assay relative to control; assay type: functional; how it was run: as §2
786-0 = assay: Antiproliferative activity against human 786-0 cells assessed as cell growth inhibition at 10 uM incubated for 48 hrs by sulforhodamine B assay relative to control; assay type: functional; how it was run: as §2
NCI-H23 = assay: Antiproliferative activity against human NCI-H23 cells assessed as cell growth inhibition at 10 uM incubated for 48 hrs by sulforhodamine B assay relative to control; assay type: functional; how it was run: as §1

logD at 1.417 h [1] | Structure (SMILES) | inhibition at 10 µM (T47D) | inhibition at 10 µM (MDA-MB-231) | inhibition at 10 µM (PC-3) | inhibition at 10 µM (UO-31) | inhibition at 10 µM (SN12C) | inhibition at 10 µM (OVCAR-8) | inhibition at 10 µM (UACC-62) | inhibition at 10 µM (SK-MEL-5) | inhibition at 10 µM (LOX IMVI) | inhibition at 10 µM (U-251) | inhibition at 10 µM (SNB-75) | inhibition at 10 µM (KM12) | inhibition at 10 µM (HT-29) | inhibition at 10 µM (HCT-15) | inhibition at 10 µM (HCT-116) | inhibition at 10 µM (NCI-H522) | inhibition at 10 µM (NCI-H460) | inhibition at 10 µM (NCI-H226) | inhibition at 10 µM (HOP-92) | also measured
1.72 | FC(F)(F)c1cccc(-c2cn3ccnc3c(-c3ccc4ncn(C5CCCCC5)c4c3)n2)c1 | 52.1% | 21.8% | 36.5% | 22.5% | 8.3% | 10.1% | 4.33% | 4.32% | 3.45% | 5.93% | 4.58% | 1.25% | 6.41% | 0.36% | 17.6% | 10.7% | 4.38% | 1.55% | 8.38% | inhibition at 10 µM (MCF7): 19.9%; inhibition at 10 µM (ACHN): 0.3%; inhibition at 10 µM (SNB-19): 2.24%; inhibition at 10 µM (SF-268): 3.3%; inhibition at 10 µM (NCI-H322M): 5.83%; inhibition at 10 µM (EKVX): 4.79%; inhibition at 10 µM (A549): 5.15%; inhibition at 10 µM (SR): 15.6%; inhibition at 10 µM (RPMI-8226): 32.1%; inhibition at 10 µM (MOLT-4): 32.9%; inhibition at 10 µM (K562): 21.5%; inhibition at 10 µM (HL-60): 1.06%; inhibition at 10 µM (CCRF-CEM): 27.3%
1.38 | c1csc(-c2cn3ccnc3c(-c3ccc4ncn(C5CCCCC5)c4c3)n2)c1 | 70.3% | 10.8% | 49.1% | 10.9% | 2.84% | 9.34% | 24.8% | 8.05% | 1.07% | 3.92% | 8.13% | 4.89% | 0.09% | 2.33% | 21.1% | 13.2% | 1.3% | 17.1% | 32.5% | inhibition at 10 µM (MDA-MB-468): 15.1%; inhibition at 10 µM (BT-549): 12.2%; inhibition at 10 µM (DU-145): 5.07%; inhibition at 10 µM (A498): 25%; inhibition at 10 µM (786-0): 4.1%; inhibition at 10 µM (NCI-H23): 5.95%; inhibition at 10 µM (A549): 5.33%; inhibition at 10 µM (SR): 27.2%; inhibition at 10 µM (RPMI-8226): 52.3%; inhibition at 10 µM (MOLT-4): 30.8%; inhibition at 10 µM (K562): 26.9%; inhibition at 10 µM (HL-60): 26.6%; inhibition at 10 µM (CCRF-CEM): 46.4%
